According to ChEMBL document CHEMBL5696442, “Discovery of type II inhibitors of TGFβ-activated kinase 1 (TAK1) and mitogen-activated protein kinase kinase kinase kinase 2 (MAP4K2)” (J Med Chem, 2015):
Activity calls are given as the source filed them. No cut-off for these calls is given here.

Columns and labels:
[1] = target: Death-associated protein kinase 2 (Homo sapiens) (UniProt Q9UIK4); test: Inhibition of DAPK2 (unknown origin) at 10 uM by Ambit Kinomescan binding assay
[2] = target: Insulin receptor (Homo sapiens) (UniProt P06213); test: Inhibition of INSR (unknown origin) at 10 uM by Ambit Kinomescan binding assay relative to control
Sequence of Insulin receptor (Homo sapiens) (P06213 28-758 limits assumed): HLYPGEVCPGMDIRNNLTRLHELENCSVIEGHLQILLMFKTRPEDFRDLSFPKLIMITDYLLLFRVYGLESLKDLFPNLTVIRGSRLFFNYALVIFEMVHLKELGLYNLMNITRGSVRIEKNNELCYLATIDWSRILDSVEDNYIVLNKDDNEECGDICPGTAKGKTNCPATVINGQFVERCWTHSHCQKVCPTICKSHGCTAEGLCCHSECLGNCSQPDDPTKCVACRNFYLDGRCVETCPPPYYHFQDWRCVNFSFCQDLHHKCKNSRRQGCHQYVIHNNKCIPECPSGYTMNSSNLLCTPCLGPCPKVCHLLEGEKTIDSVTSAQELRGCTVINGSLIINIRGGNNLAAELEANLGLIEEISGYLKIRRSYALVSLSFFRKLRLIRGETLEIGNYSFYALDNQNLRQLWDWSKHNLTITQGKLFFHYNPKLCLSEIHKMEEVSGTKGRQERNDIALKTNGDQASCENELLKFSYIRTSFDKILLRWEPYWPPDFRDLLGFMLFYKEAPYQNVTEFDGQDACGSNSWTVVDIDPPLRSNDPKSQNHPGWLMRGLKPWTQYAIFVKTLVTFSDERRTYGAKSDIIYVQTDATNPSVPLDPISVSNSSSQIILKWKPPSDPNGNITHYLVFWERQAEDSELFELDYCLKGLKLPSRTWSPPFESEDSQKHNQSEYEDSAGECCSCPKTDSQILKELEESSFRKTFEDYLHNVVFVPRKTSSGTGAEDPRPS
Sequence of Insulin receptor (Homo sapiens) (P06213 763-1382 limits assumed): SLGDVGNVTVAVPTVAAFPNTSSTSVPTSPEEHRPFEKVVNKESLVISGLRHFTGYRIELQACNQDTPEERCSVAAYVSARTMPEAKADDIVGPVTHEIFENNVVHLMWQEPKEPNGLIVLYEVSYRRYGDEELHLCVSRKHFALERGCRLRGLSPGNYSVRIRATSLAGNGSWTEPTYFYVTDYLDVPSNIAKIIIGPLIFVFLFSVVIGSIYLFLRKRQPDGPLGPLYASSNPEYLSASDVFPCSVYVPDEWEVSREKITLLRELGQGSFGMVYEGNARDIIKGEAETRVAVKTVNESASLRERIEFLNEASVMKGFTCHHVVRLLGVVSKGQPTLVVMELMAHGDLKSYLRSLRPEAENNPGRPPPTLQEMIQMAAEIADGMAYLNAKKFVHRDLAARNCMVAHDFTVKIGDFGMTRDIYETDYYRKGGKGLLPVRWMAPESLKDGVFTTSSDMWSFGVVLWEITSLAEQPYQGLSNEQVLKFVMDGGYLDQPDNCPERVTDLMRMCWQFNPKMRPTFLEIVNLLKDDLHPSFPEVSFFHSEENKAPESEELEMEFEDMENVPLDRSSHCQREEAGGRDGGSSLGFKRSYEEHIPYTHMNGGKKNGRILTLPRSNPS

[3] = target: T1, Dual specificity mitogen-activated protein kinase kinase 6 (Homo sapiens) (UniProt P52564); test: Inhibition of MAP2K6 K1 labeling site in human Huh-7 cells at 1 uM by KiNativ Profiling analysis relative to control; type: cell-based
T1 sequence (whole entry): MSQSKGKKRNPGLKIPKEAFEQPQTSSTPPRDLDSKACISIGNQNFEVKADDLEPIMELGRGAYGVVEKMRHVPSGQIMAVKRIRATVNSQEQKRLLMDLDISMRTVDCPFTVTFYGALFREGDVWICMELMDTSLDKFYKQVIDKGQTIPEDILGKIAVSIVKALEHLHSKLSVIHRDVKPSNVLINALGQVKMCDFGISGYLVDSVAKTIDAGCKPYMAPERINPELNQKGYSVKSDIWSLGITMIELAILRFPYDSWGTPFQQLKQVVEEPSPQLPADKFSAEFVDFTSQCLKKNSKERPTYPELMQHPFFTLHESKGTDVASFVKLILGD

[4] = target: Proto-oncogene tyrosine-protein kinase Src (Homo sapiens, UniProt P12931); test: Inhibition of SRC (unknown origin) at 10 uM by Ambit Kinomescan binding assay relative to control; values are per cent of control
Sequence of Proto-oncogene tyrosine-protein kinase Src (P12931 2-536 limits assumed): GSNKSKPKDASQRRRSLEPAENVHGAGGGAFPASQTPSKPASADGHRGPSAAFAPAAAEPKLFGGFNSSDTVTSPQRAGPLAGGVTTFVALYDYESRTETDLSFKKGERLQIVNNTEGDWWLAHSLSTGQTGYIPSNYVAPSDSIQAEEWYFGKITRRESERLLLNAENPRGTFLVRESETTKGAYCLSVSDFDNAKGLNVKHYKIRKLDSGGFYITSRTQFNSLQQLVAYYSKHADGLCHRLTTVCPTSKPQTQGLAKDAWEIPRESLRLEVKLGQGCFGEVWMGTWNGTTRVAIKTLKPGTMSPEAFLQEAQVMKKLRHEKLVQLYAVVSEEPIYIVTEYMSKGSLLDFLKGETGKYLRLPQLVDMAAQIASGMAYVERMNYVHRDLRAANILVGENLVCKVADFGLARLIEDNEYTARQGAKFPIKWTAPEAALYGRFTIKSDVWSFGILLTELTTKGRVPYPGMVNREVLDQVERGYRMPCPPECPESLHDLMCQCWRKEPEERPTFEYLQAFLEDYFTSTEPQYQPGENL

[5] = target: Ribosomal protein S6 kinase alpha-1 (Homo sapiens) (UniProt Q15418); test: Inhibition of RSK1 domain 1 ACT labeling site in human Huh-7 cell lysate at 1 uM by KiNativ Profiling analysis relative to control; type: subcellular
Sequence of Ribosomal protein S6 kinase alpha-1 (Homo sapiens) (Q15418 whole entry, the tested form may be a part): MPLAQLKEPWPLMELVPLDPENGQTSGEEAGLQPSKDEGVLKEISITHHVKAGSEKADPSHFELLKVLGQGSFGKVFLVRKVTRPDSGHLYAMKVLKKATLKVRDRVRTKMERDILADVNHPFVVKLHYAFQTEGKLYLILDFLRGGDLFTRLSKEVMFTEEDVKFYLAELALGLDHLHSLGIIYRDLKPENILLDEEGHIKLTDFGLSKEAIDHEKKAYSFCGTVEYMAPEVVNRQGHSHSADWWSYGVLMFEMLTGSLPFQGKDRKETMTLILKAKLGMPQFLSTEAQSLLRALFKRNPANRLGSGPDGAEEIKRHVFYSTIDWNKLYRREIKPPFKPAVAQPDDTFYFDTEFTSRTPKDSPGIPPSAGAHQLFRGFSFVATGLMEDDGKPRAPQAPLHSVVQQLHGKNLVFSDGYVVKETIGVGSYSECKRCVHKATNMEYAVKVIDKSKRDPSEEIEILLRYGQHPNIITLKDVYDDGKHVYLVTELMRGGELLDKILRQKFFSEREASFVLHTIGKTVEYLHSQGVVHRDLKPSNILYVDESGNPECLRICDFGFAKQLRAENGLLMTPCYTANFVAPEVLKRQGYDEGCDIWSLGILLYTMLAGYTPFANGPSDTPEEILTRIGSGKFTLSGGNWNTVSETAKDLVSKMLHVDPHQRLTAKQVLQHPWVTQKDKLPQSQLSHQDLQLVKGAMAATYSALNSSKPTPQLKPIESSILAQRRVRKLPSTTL

[6] = target: Serine/threonine-protein kinase 26 (Homo sapiens) (UniProt Q9P289); test: Inhibition of MST4 Lys2 labeling site in human Huh-7 cells at 1 uM by KiNativ Profiling analysis relative to control; type: cell-based
Sequence of Serine/threonine-protein kinase 26 (Homo sapiens) (Q9P289 2-416 limits assumed): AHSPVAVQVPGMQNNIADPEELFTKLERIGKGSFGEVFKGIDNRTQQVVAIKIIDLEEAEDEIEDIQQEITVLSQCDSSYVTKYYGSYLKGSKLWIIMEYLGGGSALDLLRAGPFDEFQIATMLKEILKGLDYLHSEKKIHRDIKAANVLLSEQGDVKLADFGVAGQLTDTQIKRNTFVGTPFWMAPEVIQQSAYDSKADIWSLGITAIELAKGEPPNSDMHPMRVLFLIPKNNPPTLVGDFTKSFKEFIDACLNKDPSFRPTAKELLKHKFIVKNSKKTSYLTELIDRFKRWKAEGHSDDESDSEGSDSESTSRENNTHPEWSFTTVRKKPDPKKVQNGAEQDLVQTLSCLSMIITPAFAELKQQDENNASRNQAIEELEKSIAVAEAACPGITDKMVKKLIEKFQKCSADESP

[7] = target: T2, Serine/threonine-protein kinase D1 (Homo sapiens) (UniProt Q15139); test: Inhibition of PKD1 Lys2 labeling site in human Huh-7 cells at 1 uM by KiNativ Profiling analysis relative to control; type: cell-based
T2 sequence (whole entry): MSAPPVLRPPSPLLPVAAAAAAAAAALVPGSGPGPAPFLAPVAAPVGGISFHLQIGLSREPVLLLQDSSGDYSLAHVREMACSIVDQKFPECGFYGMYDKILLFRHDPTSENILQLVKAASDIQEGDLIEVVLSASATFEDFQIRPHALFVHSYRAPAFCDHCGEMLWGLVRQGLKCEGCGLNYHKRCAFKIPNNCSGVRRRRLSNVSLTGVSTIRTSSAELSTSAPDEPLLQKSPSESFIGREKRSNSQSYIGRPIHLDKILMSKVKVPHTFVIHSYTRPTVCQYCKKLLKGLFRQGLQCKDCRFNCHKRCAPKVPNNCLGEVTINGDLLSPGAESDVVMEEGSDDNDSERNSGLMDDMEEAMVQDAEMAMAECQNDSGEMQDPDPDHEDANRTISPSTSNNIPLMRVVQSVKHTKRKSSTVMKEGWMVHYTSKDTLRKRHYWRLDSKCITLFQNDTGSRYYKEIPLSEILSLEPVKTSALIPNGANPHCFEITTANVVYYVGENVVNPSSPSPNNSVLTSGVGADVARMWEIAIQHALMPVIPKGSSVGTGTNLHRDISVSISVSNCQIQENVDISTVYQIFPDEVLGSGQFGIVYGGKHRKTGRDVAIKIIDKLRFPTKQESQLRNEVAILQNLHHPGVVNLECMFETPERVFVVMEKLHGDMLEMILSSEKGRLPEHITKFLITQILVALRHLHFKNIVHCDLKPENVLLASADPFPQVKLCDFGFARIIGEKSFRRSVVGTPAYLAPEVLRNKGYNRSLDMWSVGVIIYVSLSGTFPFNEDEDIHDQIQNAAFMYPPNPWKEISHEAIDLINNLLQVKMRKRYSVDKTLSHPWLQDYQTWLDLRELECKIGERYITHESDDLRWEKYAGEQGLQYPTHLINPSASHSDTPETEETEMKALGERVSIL

[8] = target: Ribosomal protein S6 kinase alpha-3 (Homo sapiens) (UniProt P51812); test: Inhibition of RSK2 domain1 ACT labeling site in human A-375 cells at 5 uM by KiNativ Profiling analysis relative to control; type: cell-based
Sequence of Ribosomal protein S6 kinase alpha-3 (Homo sapiens) (P51812 whole entry, the tested form may be a part): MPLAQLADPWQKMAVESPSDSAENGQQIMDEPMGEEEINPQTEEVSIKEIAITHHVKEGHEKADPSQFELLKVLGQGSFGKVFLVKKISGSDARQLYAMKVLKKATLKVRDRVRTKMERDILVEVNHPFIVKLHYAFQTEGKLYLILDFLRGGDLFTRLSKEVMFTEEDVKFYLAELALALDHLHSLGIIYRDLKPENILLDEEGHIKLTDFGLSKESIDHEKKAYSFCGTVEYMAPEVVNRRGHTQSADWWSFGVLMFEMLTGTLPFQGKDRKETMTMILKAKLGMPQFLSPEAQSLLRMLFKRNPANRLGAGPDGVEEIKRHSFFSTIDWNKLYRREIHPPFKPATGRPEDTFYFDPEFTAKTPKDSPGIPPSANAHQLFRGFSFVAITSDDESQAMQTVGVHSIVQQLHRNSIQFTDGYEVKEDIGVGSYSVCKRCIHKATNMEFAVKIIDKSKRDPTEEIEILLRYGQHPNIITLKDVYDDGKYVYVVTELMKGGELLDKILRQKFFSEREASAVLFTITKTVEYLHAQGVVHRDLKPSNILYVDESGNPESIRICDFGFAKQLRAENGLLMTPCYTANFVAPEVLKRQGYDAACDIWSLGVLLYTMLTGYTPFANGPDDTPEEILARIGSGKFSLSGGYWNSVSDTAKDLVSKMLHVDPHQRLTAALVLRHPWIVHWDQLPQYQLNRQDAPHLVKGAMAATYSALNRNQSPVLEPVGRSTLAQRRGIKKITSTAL
Summary of the method: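 Live A375 melanoma cells treated with compound at 5 or 0.5 μM, then lysed. Lysate kinases were labeled with a lysine-reactive ATP or ADP-biotin probe. Inhibition was read as protection of labeling sites from the probe.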

[9] = target: T3, Serine/threonine-protein kinase NLK (Homo sapiens) (UniProt Q9UBE8); test: Inhibition of NLK (unknown origin) at 1 uM by Ambit Kinomescan binding assay relative to control; values are per cent of control
T3 sequence (whole entry): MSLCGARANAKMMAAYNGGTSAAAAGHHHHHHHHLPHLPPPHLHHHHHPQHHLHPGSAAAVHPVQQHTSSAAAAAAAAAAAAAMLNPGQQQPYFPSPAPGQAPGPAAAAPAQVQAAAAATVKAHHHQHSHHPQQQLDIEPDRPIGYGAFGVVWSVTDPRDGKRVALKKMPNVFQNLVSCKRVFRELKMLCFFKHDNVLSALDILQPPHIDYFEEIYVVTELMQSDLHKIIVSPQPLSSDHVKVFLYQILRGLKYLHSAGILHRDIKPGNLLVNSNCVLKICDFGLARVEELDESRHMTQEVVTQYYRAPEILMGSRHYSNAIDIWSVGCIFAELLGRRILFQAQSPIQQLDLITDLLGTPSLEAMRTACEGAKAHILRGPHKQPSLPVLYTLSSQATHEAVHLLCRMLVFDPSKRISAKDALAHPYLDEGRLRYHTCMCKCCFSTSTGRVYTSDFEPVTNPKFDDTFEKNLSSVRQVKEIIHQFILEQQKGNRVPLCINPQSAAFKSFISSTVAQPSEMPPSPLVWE

[10] = system: Tyrosine-protein kinase ABL1 (Homo sapiens), P00519 [H396P]; test: Inhibition of phosphorylated ABL1 H396P mutant (unknown origin) at 1 uM by Ambit Kinomescan binding assay relative to control; values are per cent of control

Sequence of Death-associated protein kinase 2 (Homo sapiens) (Q9UIK4 whole entry, looked up): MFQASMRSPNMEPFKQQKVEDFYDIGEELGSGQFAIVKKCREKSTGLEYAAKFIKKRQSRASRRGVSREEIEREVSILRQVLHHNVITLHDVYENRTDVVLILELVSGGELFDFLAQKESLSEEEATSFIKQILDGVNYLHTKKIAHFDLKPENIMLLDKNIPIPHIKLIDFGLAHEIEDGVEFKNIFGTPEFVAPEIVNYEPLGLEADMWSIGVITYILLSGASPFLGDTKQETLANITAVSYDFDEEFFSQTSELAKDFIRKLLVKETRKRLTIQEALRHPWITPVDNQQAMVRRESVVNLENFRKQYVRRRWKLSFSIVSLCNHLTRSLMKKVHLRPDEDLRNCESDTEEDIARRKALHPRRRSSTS

CCN1CCN(Cc2ccc(NC(=O)c3ccc(C)c(Oc4ccnc5[nH]ccc45)c3)cc2C(F)(F)F)CC1
inhibition [1]: inactive
inhibition [2]: 30%
inhibition [3]: 16.3%
residual activity [4]: 0.2%

CNc1cc(Oc2cc(C(=O)Nc3cc(N4CCN(C)CC4)cc(C(F)(F)F)c3)ccc2C)ncn1
inhibition [5]: 9.3%
inhibition [6]: 25.2%
inhibition [7]: 9%

CCN1CCN(Cc2ccc(NC(=O)c3ccc(C)c(/C=C/c4cnc5[nH]ccc5c4OC)c3)cc2C(F)(F)F)CC1
inhibition [8]: 17.8%
residual activity [9]: 18%
percent of control [10]: 0.8%
